Test [1] deals with T1, Amyloid-beta precursor protein (Homo sapiens, UniProt P05067). As to the kind of experiment: Inhibition constant of compound on ligand binding to aggregates of Amyloid beta was measured by comparing with [125I]IMSB. The gist of the method: (§1)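 Aβ(1-40) or Aβ(1-42) peptide pre-aggregated at 0.5 or 0.25 mg/mL respectively in pH 7.4 buffer (10 mM sodium phosphate, 1 mM EDTA), 37 °C for 36-42 h with shaking. Fibrils (10-50 nM final) incubated with ¹²⁵I radioligand in 10% EtOH, 3 h at room temperature. Bound ligand separated by GF/B filtration and γ-counted. Ki from nonlinear regression. Three independent experiments, each in duplicate, mean ± SEM.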

The target in test [2] is T1, Amyloid-beta precursor protein. As to the kind of experiment: Inhibition constant for amyloid beta compared to [125I]TZDM. The gist of the method: (§2)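 Aβ(1-40) or Aβ(1-42) aggregated at 0.5 or 0.25 mg/mL respectively in pH 7.4 buffer (10 mM sodium phosphate, 1 mM EDTA), 37 °C, 36-42 h with shaking. Competition against ¹²⁵I radioligand with fibrils 10-50 nM (final), 10% EtOH, 1 mL. Incubation 3 h room temperature. Bound ligand collected by GF/B filtration, γ-counted. Ki by nonlinear regression. Mean ± SEM, three experiments in duplicate.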

For test [3] the target is unchanged. Put plainly: Inhibition constant for aggregates of amyloid beta compared to [125I]IMSB. In outline:
as §2

The target is the same in test [4]. As to the kind of experiment: Inhibition constant of compound on ligand binding to aggregates of Amyloid beta was measured by comparing with [125I]TZDM. The gist of the method: as §1

Data on one compound can be found in ChEMBL document CHEMBL1134439, “Radioiodinated styrylbenzenes and thioflavins as probes for amyloid aggregates” (J Med Chem, 2001).

T1 sequence (P05067 whole entry): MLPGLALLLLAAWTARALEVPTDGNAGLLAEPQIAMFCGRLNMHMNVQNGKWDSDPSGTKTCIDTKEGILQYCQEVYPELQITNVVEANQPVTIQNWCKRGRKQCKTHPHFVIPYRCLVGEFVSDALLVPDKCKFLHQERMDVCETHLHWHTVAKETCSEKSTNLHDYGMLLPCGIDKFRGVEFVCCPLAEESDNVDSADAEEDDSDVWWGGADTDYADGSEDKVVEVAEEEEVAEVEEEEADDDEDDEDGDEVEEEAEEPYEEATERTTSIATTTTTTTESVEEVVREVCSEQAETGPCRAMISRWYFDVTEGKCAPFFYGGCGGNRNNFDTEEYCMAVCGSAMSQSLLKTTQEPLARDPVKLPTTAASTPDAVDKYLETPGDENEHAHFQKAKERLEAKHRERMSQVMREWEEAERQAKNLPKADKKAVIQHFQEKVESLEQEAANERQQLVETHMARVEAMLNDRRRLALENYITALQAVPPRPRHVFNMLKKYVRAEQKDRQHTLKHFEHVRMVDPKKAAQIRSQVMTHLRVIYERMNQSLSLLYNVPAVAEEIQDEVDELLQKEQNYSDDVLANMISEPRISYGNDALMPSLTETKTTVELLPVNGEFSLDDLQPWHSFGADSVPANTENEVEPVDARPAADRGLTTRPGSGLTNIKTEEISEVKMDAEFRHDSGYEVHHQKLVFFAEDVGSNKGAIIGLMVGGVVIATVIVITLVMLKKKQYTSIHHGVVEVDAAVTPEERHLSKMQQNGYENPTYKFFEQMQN

Usually Ki stands for the dissociation constant of the complex between target and ligand, obtained from inhibition or displacement. Lower therefore signals higher affinity. With `O=C(O)c1cc(/N=N/c2ccc(-c3ccc(/N=N/c4ccc(O)c(C(=O)O)c4)cc3)cc2)ccc1O` [CHRYSAMINE G], the Ki in test [1] is 0.4 nM; in test [2] it was over 1000 nM; in test [3], 0.14 nM; in test [4] it was over 2000 nM.
